In publication PMC2883171 (Organic & biomolecular chemistry, 2008):
Several values for one entry are separate records, joined by “and”; a condition that tells them apart may be missing. Identical values can stand only once. One block for each compound: values may come before it.

Assays:
[1] = biological target: T1, soybean lipoxygenase-1 (sLO-1) (Glycine max, UniProt P08170); test: Kinetic inhibition assay of sLO-1; format: biochemical
T1 sequence (P08170 1-839): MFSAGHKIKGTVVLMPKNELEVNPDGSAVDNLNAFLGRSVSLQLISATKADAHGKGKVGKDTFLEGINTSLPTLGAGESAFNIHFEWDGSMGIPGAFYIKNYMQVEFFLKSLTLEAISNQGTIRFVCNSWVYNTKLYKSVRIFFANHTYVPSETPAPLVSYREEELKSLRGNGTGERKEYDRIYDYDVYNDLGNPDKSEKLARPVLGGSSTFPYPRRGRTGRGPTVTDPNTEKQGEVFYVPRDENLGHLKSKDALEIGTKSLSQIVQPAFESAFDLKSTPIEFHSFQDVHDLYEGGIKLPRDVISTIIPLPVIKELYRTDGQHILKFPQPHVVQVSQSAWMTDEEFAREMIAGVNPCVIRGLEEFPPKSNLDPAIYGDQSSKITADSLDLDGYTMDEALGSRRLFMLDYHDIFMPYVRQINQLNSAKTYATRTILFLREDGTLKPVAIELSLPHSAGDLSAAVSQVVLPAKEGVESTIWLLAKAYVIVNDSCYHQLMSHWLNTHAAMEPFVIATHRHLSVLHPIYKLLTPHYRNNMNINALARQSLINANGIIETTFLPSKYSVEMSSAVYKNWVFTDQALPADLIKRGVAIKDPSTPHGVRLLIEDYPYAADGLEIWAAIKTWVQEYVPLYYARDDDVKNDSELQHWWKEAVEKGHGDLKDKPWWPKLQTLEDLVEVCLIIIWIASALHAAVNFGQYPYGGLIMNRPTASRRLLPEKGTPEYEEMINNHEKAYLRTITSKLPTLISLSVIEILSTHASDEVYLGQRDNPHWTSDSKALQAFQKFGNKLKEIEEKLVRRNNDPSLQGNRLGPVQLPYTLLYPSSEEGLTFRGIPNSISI

[2] = biological target: T2, human reticulocyte 15-lipoxygenase-1 (15-hLO-1) (Homo sapiens, UniProt P16050); test: Kinetic inhibition assay of 15-hLO-1; format: biochemical; settings: for Ki: Kis; for Ki / Kii: noncompetitive
T2 sequence (P16050 1-662): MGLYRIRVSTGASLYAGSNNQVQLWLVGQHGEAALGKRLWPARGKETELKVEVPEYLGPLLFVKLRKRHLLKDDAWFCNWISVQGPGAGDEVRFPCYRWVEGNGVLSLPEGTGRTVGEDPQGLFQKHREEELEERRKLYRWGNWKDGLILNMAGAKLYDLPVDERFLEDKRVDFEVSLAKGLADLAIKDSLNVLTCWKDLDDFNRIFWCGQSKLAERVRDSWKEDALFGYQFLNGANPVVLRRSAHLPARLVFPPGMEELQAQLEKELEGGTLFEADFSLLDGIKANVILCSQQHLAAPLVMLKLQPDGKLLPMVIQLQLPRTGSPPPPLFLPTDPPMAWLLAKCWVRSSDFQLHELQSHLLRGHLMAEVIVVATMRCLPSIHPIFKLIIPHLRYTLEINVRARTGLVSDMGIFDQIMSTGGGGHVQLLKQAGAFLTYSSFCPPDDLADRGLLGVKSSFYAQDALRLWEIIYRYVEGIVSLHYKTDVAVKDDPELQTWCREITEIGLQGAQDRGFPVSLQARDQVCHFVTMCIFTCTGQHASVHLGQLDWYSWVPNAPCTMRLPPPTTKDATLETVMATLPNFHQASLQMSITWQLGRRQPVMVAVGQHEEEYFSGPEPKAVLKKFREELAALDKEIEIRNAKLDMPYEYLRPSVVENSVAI

[3] = biological target: T3, human platelet 12-lipoxygenase (12-hLO) (Homo sapiens, UniProt P18054); test: Kinetic inhibition assay of 12-hLO; format: biochemical
T3 sequence (P18054 1-663): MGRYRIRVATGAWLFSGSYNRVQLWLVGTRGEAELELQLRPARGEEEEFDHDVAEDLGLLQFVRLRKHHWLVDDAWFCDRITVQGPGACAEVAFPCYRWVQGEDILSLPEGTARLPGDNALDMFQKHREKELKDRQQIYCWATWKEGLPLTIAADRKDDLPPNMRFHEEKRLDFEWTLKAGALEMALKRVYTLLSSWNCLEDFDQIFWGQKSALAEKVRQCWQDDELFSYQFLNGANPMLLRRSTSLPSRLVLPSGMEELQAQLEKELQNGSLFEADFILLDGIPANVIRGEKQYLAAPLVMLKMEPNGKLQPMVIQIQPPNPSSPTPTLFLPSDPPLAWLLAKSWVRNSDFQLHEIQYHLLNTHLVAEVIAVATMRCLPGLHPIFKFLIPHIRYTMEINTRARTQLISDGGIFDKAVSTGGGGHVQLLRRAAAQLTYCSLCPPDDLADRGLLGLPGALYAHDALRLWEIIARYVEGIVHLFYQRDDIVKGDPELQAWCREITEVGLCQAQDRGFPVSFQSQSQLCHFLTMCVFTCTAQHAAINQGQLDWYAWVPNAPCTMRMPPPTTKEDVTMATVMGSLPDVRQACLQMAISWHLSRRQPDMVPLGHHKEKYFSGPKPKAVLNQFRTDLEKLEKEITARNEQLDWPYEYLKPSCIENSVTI

15-hLO-1 = biological target: T4, 15-hLO-1 (Homo sapiens, UniProt P16050); test: HPLC analysis of product distribution, 15-hLO-1; format: biochemical; settings: AA 15 µM, inhibitor at 5 × Ki, HEPES pH 7.5; error in parentheses
T4 sequence (P16050 1-662): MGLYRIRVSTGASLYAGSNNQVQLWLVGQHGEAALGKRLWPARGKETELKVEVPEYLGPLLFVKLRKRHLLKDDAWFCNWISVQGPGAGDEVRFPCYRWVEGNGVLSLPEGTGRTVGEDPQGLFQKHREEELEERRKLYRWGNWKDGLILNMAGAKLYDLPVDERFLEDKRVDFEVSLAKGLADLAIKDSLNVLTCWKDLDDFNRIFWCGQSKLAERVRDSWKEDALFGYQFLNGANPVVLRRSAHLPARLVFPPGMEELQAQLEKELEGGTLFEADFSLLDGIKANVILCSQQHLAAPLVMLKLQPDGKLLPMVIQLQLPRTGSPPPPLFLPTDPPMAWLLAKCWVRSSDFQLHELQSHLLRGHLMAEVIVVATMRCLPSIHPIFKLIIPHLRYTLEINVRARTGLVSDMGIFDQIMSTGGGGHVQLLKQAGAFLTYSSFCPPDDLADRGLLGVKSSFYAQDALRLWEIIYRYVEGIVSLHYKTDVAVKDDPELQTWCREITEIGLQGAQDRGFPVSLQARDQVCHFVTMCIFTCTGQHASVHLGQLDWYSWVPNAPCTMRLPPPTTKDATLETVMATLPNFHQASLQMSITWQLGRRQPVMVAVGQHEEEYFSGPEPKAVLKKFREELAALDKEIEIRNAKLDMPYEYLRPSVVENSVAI
Outline: (§1)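 Reaction was followed at 235 nm and products isolated after 15 min. Products were resolved by isocratic reverse-phase HPLC (55% A/45% B) against authentic HETE standards, with 8- and 12-HETE coeluting.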

12-hLO = biological target: T5, 12-hLO (Homo sapiens, UniProt P18054); test: HPLC analysis of product distribution, 12-hLO; format: biochemical; settings: AA 15 µM, inhibitor at 5 × Ki, HEPES pH 7.5; error in parentheses
T5 sequence (P18054 1-663): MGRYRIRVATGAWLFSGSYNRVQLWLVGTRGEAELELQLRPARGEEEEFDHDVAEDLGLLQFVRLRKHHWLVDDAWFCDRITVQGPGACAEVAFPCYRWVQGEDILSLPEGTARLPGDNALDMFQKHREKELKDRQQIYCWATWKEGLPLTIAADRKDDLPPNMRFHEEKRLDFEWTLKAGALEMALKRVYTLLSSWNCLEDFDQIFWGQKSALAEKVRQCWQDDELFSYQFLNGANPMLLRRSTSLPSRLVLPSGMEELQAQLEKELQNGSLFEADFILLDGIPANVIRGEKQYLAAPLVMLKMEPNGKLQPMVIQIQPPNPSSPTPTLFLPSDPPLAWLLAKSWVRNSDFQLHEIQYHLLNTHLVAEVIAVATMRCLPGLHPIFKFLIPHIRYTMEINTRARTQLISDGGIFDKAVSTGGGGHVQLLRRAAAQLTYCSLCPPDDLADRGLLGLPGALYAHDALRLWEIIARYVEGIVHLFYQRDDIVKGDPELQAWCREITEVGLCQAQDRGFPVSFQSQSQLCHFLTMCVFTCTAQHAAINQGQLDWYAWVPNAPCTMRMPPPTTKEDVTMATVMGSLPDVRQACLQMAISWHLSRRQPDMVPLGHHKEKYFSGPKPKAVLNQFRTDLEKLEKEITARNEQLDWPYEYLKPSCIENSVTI
Outline: as §1

sLO-1 [4] = biological target: T6, sLO-1 (Glycine max, UniProt P08170); test: HPLC analysis of product regioselectivity, sLO-1; format: biochemical, soybean; settings: exclusive product 13-HPODE, no 9-HPODE, with and without inhibitor
T6 sequence (P08170 1-839): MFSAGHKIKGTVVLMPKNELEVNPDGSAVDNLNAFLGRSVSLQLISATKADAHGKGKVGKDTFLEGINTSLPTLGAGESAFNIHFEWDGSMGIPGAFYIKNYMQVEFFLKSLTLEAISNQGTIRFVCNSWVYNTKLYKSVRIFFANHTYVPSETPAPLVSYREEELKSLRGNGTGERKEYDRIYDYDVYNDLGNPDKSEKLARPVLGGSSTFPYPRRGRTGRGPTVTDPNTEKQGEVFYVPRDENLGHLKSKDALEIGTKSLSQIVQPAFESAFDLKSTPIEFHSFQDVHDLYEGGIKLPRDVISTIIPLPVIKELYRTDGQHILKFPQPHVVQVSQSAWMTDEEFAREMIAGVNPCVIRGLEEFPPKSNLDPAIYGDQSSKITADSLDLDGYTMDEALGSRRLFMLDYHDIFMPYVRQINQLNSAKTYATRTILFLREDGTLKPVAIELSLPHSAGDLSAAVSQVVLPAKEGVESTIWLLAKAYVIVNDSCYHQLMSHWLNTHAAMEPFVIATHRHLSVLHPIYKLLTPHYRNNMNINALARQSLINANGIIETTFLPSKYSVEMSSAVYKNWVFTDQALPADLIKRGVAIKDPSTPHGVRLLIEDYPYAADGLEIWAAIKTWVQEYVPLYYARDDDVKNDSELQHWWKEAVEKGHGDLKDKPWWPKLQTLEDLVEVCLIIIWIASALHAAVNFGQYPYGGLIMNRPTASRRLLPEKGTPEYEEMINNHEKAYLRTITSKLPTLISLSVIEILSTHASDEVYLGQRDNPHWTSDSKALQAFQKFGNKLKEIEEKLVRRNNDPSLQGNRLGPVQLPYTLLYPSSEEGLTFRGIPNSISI

sLO-1 [5] = biological target: T6, sLO-1; test: Incubation of thiaLAs with sLO-1 as possible substrates; format: biochemical, soybean; settings: over the course of one hour
sLO-1 [6] = biological target: T6, sLO-1; test: Consumption of the inhibitor under turnover conditions with 13-HPODE; format: biochemical, soybean; settings: enzyme, AA and 13-HPODE, 1 hour, HPLC
[7] = Ki (competitive inhibition), substrate linoleic acid, pH 10.0
[8] = substrate linoleic acid, pH 10.0
[9] = substrate LA, pH 7.5, 13-HPODE activator

Ki [1, 7]: 22 µM
Ki ([1]; Kis, substrate arachidonic acid, pH 7.5, 13-HPODE activator, noncompetitive): 45.6 ± 11.1 µM
Ki ([1]; Kis, substrate arachidonic acid, pH 10.0, 13-HPODE activator, noncompetitive): 48.5 µM and 48 µM
Mode of inhibition in the presence of activator ([1]; oxidation of LA, 13-HPODE present): competitive inhibition
Mode of inhibition ([1]; substrate AA, pH 10.0 and pH 7.5, 13-HPODE activator): noncompetitive inhibition
Kii ([1]; substrate arachidonic acid, pH 7.5, 13-HPODE activator, noncompetitive): 38.2 ± 5.4 µM
Kii ([1]; substrate arachidonic acid, pH 10.0, 13-HPODE activator, noncompetitive): 36.0 ± 4.0 µM
Mode of inhibition [1, 8]: competitive inhibition
Mode of inhibition ([2]; AA as substrate): noncompetitive inhibitor
Ki ([2]; substrate AA, 13-HPODE activator): 11.4 µM
Ki [2, 9]: 20.1 µM
Kii ([2]; substrate AA, 13-HPODE activator, listed as 11-ThiaLA): 18.1 ± 2.0 µM
Kii ([2]; substrate AA, 13-HPODE activator, listed as 11-Thialinoleic acid): 18.1 µM
Kii [2, 9]: 20.0 ± 1.4 µM
Mode of inhibition ([2]; with respect to LA): noncompetitive inhibitor
Ki [3]: 2.5 µM
Mode of inhibition ([3]; AA as substrate): competitive inhibitor
Ki for 12-hLO smaller than for sLO-1 (LA) ([3]; compared with Ki for oxidation of LA by sLO-1): approximately 10 fold
Mode of inhibition in the presence of activator ([3]; oxidation of AA, 13-HPODE (16 µM) present): competitive inhibition
8-/12-HETE (%) (15-hLO-1): 16 (3) %
11-HETE (%) (15-hLO-1): 5 (1) %
15-HETE (%) (15-hLO-1): 79 (3) %
8-/12-HETE (%) (12-hLO): 93 (1) %
11-HETE (%) (12-hLO): 2 (1) %
15-HETE (%) (12-hLO): 5 (1) %
Conversion of the inhibitor under turnover conditions (sLO-1 [6]): no discernable conversion
SMILES: CCCCC/C=C\S/C=C\CCCCCCCC(=O)O [Compound 11-thiaLA, 11-Thialinoleic acid]
Effect on product regioselectivity of sLO-1 (sLO-1 [4]): did not affect the product regioselectivity
Activity as substrate on incubation with sLO-1 (sLO-1 [5]): did not result in any appreciable activity

Ki [1, 7]: 35 µM
Mode of inhibition [1, 8]: competitive inhibition
Substrate or inhibitor behaviour with 12-hLO ([3]; AA as substrate): neither a substrate nor an inhibitor
Conversion of the inhibitor under turnover conditions (sLO-1 [6]): oxidized to a small extent
SMILES: CCCCS/C=C\C/C=C\CCCCCCCC(=O)O [Compound 14-thiaLA, 14-Thialinoleic acid]
Activity as substrate on incubation with sLO-1 (sLO-1 [5]): did not result in any appreciable activity
